Measurements taken from PMC4346016 (Drug Design, Development and Therapy, 2015).
Like-named read-outs stand apart in the source and are kept apart here.

Columns and labels:
[1] = format: in vivo, human; settings: for AUClast geometric mean ratio (90% CI): dapoxetine with udenafil combined therapy/dapoxetine monotherapy; for half-life: t1/2β
In short: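 Six-sequence, three-period crossover in healthy men aged 20–45, fasted, with a 7-day washout. Single oral doses of dapoxetine 60 mg alone or with udenafil 200 mg. EDTA plasma was sampled from predose to 48 h. Parent and desmethyl metabolite were measured by UPLC-MS/MS with deuterated internal standards. Non-compartmental analysis: AUClast by trapezoidal rule, AUC0~∞ = AUClast + Clast/λz, CL/F = dose/AUC0~∞. Ratios from log-transformed mixed-model ANOVA with 90% CI.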

[2] = Tolerability / adverse drug reactions in healthy male subjects; format: in vivo, human; settings: for Abdominal discomfort: number of events / Abdominal discomfort: number of subjects / Adverse drug reactions, total: number of events / Decreased appetite: number of events / Decreased appetite: number of subjects / Diarrhea: number of events / Diarrhea: number of subjects / Dizziness: number of events / Dizziness: number of subjects / Headache: number of events / Headache: number of subjects / Insomnia: number of events / Insomnia: number of subjects / Nausea: number of events / Nausea: number of subjects / Ocular hyperemia: number of events / Ocular hyperemia: number of subjects / Somnolence: number of events / Somnolence: number of subjects / Suicidal ideation: number of events / Suicidal ideation: number of subjects / Vomiting: number of events / Vomiting: number of subjects / hyperhidrosis: number of events / hyperhidrosis: number of subjects / Adverse drug reactions, total: number of subjects: n=23 per treatment; for Adverse drug reactions, total: number of subjects / tolerability: udenafil 200 mg, dapoxetine 60 mg; for tolerability: alone or concomitantly, single oral doses
In short: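 Safety was monitored through each 48 h period and at follow-up 5–9 days after the last dose. Assessments were vital signs, 12-lead ECGs, hematology, blood chemistry, urinalysis, physical examinations and adverse-event monitoring. Each event was recorded with its symptoms/signs, duration, intensity, relation to study drug, action taken, outcome and seriousness. Counts are given as subjects and as events.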

[3] = cited from earlier work
[4] = integrated analysis of five trials, 6,081 patients; cited from earlier work
[5] = cited from earlier work; remark: listed apart in the source
[6] = format: in vivo, human; settings: for half-life: t1/2β; for half-life / CL/F: mean ± SD; for half-life / Tmax / CL/F: n=22; for Tmax: median (min, max); for pharmacokinetic interaction with dapoxetine: single oral doses; for AUClast geometric mean ratio (90% CI): udenafil with dapoxetine combined therapy/udenafil monotherapy
In short: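 Crossover in healthy fasted men: single oral udenafil 200 mg alone or with dapoxetine 60 mg, with 240 mL water and a 1-week washout. Blood was taken 0.25–48 h postdose into EDTA and spun at 1,800 g, 4°C. Udenafil (5.0–2,000.0 ng/mL) and DA-8164 (0.25–100.00 ng/mL) were measured by UPLC-MS/MS. Non-compartmental AUC and CL/F were derived. Geometric mean ratios with 90% CI came from log-transformed mixed-model ANOVA.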

[7] = format: in vivo, human; settings: two-compartment model, WinNonlin
[8] = cited from earlier work; remark: listed apart in the source
[9] = rats; cited from earlier work
[10] = cited from earlier work; remark: listed apart in the source
[11] = cited from earlier work; remark: listed apart in the source
[12] = combined therapy/dapoxetine monotherapy
[13] = male, human, plasma, oral, 60 mg
[14] = combined therapy/udenafil monotherapy
[15] = male, human, plasma, oral, 200 mg
[16] = male, human, plasma, oral, 200 mg, udenafil 200 mg alone
[17] = male, human, plasma, oral, udenafil 200 mg + dapoxetine 60 mg
[18] = udenafil 200 mg + dapoxetine 60 mg

CN(C)[C@@H](CCOc1cccc2ccccc12)c1ccccc1 [Dapoxetine]
AUC0~∞ geometric mean ratio (90% CI) [1, 12]: 1.117 (1.048–1.191)
CL/F geometric mean ratio (90% CI) [1, 12]: 0.895 (0.840–0.954)
Cmax geometric mean ratio (90% CI) [1, 12]: 0.837 (0.758–0.925)
t1/2β geometric mean ratio (90% CI) [1, 12]: 0.947 (0.873–1.028)
Cmax geometric mean ratio (90% CI) ([1]; combined therapy/dapoxetine monotherapy, listed as dapoxetine): 0.837
CL/F ([1]; dapoxetine 60 mg + udenafil 200 mg, mean ± SD, n=20): 26.59 ± 9.22 L/h
CL/F ([1]; dapoxetine 60 mg alone, mean ± SD, n=20): 30.41 ± 11.99 L/h
Tmax ([1]; dapoxetine 60 mg alone, median (min, max), n=20): 1.00 (0.50, 2.00) h
AUClast geometric mean ratio (90% CI) [1]: 1.125 (1.044–1.213)
AUClast geometric mean ratio (90% CI) ([1]; listed as dapoxetine): 1.125
AUC(0-inf) [1, 13]: 2360 ng·h/mL
Cmax [1, 13]: 437 ± 143 ng/mL
Tmax [1, 13]: 1 h
half-life ([1]; male, human, plasma, oral, 60 mg, dapoxetine 60 mg alone, mean ± SD, n=20): 16.2 ± 6.72 h
half-life ([1]; male, human, plasma, oral, span over dapoxetine alone and with udenafil): 15.3 to 16.2 h
AUC(0-t) ([1]; male, human, plasma, po, 60 mg): 2100 ng·h/mL
Abdominal discomfort: number of events [2]: 1 (1)
Abdominal discomfort: number of subjects [2]: 1 (1)
Adverse drug reactions, total: number of events [2]: 24
Decreased appetite: number of events [2]: 0 (0)
Decreased appetite: number of subjects [2]: 0 (0)
Diarrhea: number of events [2]: 2 (2)
Diarrhea: number of subjects [2]: 2 (2)
Dizziness: number of events [2]: 5 (5)
Dizziness: number of subjects [2]: 5 (5)
Headache: number of events [2]: 2 (2)
Headache: number of subjects [2]: 2 (2)
Insomnia: number of events [2]: 0 (0)
Insomnia: number of subjects [2]: 0 (0)
Nausea: number of events [2]: 11 (11)
Nausea: number of subjects [2]: 11 (11)
Ocular hyperemia: number of events [2]: 0 (0)
Ocular hyperemia: number of subjects [2]: 0 (0)
Somnolence: number of events [2]: 1 (1)
Somnolence: number of subjects [2]: 1 (1)
Suicidal ideation: number of events [2]: 0 (0)
Suicidal ideation: number of subjects [2]: 0 (0)
Vomiting: number of events [2]: 2 (2)
Vomiting: number of subjects [2]: 2 (2)
hyperhidrosis: number of events [2]: 0 (0)
hyperhidrosis: number of subjects [2]: 0 (0)
Adverse drug reactions, total: number of subjects [2]: 12
tolerability [2]: well tolerated
initial half-life ([3]; biphasic elimination): approximately 1.4 hours
plasma concentration as share of peak concentration ([3]; by 24 hours after drug administration): approximately 5%
Tmax [3]: 1.0 to 1.3 h
PE profile measures compared with placebo [4]: improved significantly
increase in AUC of active moiety with ketoconazole [5]: 88%
increase in Cmax of active moiety with ketoconazole [5]: 23%
increase in parent drug AUC with ketoconazole [5]: 99%
increase in parent drug Cmax with ketoconazole [5]: 35%

CCCOc1ccc(S(=O)(=O)NCCC2CCCN2C)cc1-c1nc2c(CCC)nn(C)c2c(=O)[nH]1 (centres unmarked) [Udenafil]
AUC0~∞ geometric mean ratio (90% CI) [6, 14]: 0.923 (0.867–0.983)
CL/F geometric mean ratio (90% CI) [6, 14]: 1.084 (1.017–1.154)
Cmax geometric mean ratio (90% CI) [6, 14]: 0.864 (0.789–0.947)
t1/2β geometric mean ratio (90% CI) [6, 14]: 0.984 (0.948–1.022)
Cmax geometric mean ratio (90% CI) ([6]; combined therapy/udenafil monotherapy, listed as udenafil): 0.864
AUC(0-inf) [6, 15]: 4930 ng·h/mL
Cmax [6, 15]: 693 ± 206 ng/mL
half-life [6, 16]: 11 ± 1.64 h
Tmax [6, 16]: 1 h
half-life [6, 17]: 10.8 ± 1.27 h
Tmax [6, 17]: 2 h
AUC(0-t) ([6]; male, human, plasma, po, 200 mg): 4730 ng·h/mL
pharmacokinetic interaction with dapoxetine [6, 18]: no clinically significant pharmacokinetic interactions
pharmacokinetic interaction with dapoxetine ([6]; udenafil 200 mg + dapoxetine 60 mg, listed as udenafil): no significant pharmacokinetic interactions
CL/F [6, 18]: 47.31 ± 14.07 L/h
CL/F ([6]; udenafil 200 mg alone): 43.69 ± 12.21 L/h
AUClast geometric mean ratio (90% CI) [6]: 0.923 (0.863–0.987)
AUClast geometric mean ratio (90% CI) ([6]; listed as udenafil): 0.923
Abdominal discomfort: number of events [2]: 0 (0)
Abdominal discomfort: number of subjects [2]: 0 (0)
Adverse drug reactions, total: number of events [2]: 4
Decreased appetite: number of events [2]: 1 (1)
Decreased appetite: number of subjects [2]: 1 (1)
Diarrhea: number of events [2]: 0 (0)
Diarrhea: number of subjects [2]: 0 (0)
Dizziness: number of events [2]: 1 (1)
Dizziness: number of subjects [2]: 1 (1)
Headache: number of events [2]: 0 (0)
Headache: number of subjects [2]: 0 (0)
Insomnia: number of events [2]: 1 (1)
Insomnia: number of subjects [2]: 1 (1)
Nausea: number of events [2]: 0 (0)
Nausea: number of subjects [2]: 0 (0)
Ocular hyperemia: number of events [2]: 1 (1)
Ocular hyperemia: number of subjects [2]: 1 (1)
Somnolence: number of events [2]: 0 (0)
Somnolence: number of subjects [2]: 0 (0)
Suicidal ideation: number of events [2]: 0 (0)
Suicidal ideation: number of subjects [2]: 0 (0)
Vomiting: number of events [2]: 0 (0)
Vomiting: number of subjects [2]: 0 (0)
hyperhidrosis: number of events [2]: 0 (0)
hyperhidrosis: number of subjects [2]: 0 (0)
Adverse drug reactions, total: number of subjects [2]: 3
tolerability [2]: well tolerated
absorption rate constant (ka) ([7]; combined therapy with dapoxetine): 0.50 ± 0.17 h⁻¹
absorption rate constant (ka) ([7]; monotherapy): 0.84 ± 0.29 h⁻¹
terminal half-life (t1/2β) ([8]; oral): 7.3 to 12.1 h
time to reach peak concentration (tmax) ([8]; oral): 0.8 to 1.3 h
ka ([8]; previously reported): 0.70 ± 0.26 h⁻¹
absolute oral bioavailability [9]: 38.0%–55.6
increase of mean AUClast on co-administration of ketoconazole [10]: 3.2 fold
increase of mean Cmax on co-administration of ketoconazole [10]: 1.9 fold
metabolic AUC ratio ([10]; udenafil administered alone): 1.71
metabolic AUC ratio ([10]; udenafil in combination with ketoconazole): 0.19

CN1CC(=O)N2[C@H](c3ccc4c(c3)OCO4)c3[nH]c4ccccc4c3C[C@@H]2C1=O [tadalafil]
pharmacokinetic interaction with dapoxetine [11]: no clinically significant pharmacokinetic interactions
